# Experimental data gathered from unrelated publications.
# Target: Inhibitor of nuclear factor kappa-B kinase subunit epsilon (IKBKE, Homo sapiens, UniProt Q14164)
# Sequence (Q14164 1-716, as in one of the studies): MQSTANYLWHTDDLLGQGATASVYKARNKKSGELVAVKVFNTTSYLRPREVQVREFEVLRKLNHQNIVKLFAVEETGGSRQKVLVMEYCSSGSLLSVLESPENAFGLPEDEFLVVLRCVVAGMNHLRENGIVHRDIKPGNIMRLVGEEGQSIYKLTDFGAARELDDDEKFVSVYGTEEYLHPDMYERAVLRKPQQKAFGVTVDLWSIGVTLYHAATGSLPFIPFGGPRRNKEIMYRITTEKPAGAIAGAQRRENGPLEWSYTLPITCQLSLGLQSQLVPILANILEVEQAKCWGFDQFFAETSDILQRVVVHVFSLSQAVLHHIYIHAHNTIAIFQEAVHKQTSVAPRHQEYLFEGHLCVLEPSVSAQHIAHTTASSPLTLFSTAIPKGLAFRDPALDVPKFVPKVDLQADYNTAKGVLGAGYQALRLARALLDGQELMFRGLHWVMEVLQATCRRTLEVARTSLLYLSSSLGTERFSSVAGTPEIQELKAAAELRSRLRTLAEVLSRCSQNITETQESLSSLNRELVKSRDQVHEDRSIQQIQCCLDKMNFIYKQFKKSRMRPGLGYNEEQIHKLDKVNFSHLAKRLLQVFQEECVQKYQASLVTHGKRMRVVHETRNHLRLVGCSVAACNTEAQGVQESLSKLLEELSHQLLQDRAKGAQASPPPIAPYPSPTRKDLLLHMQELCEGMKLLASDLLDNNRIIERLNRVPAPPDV
SMILES,assay,setting,measurement,value
CO[C@@H]1[C@H](N(C)C(=O)c2ccccc2)C[C@H]2O[C@]1(C)n1c3ccccc3c3c4c(c5c6ccccc6n2c5c31)C(=O)NC4,"enzyme activity, inhibitor",1 µM,inhibition,97%
CCCCC(=O)Nc1ccc(-c2ccc3ncn(CCC)c(=O)c3c2)cn1,"binding, competition with immobilised ligand",0.5 µM,remaining binding,93%
COc1ccc2[nH]c3c4[nH]c5ccc(OC)cc5c4c4c(c3c2c1)C(=O)NC4=O,binding,1 µM,remaining binding,48%
C#Cc1cc(-c2cc(Nc3nc(N[C@@H](C)c4ccc(F)cn4)ncc3Cl)n[nH]2)ccc1C=O,"enzyme activity, inhibitor",0.2 µM,inhibition,14.7%
Cc1ccc(NC(=O)c2ccnc(C(F)(F)F)c2)cc1-c1cc(OCCO)nc(N2CCOCC2)c1,binding,1 µM,remaining binding,94%
C=CC(=O)N1CCC([C@@H]2CCNc3c(C(N)=O)c(-c4ccc(Oc5ccccc5)cc4)nn32)CC1,"enzyme activity, inhibitor",1 µM,inhibition,1%
Cc1cc(O)c(-c2ccc([C@@H](C)CN(C)C)cc2)c2c1[nH]c(=O)c1sccc12,"enzyme activity, inhibitor",0.1 µM,inhibition,-7.74%
CC(C)S(=O)(=O)c1ccc2nccc(Nc3ccc4sc(C5CCCC5)nc4c3)c2c1,"enzyme activity, inhibitor",1 µM,activity vs control,113%
